The structures appear in SMILES notation.

For experiment [1], the target named is Human immunodeficiency virus type 1 protease (Human immunodeficiency virus 1, UniProt Q72874). Briefly: Inhibitory activity against HIV-1 Protease. Put shortly:
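Buffer: 20 mM MES pH 6.0, 2 M NaCl, 5 mM DTT, 2 mM EDTA. Compounds in 25% Me2SO over a concentration range. Incubated 60 min at 37 °C with shaking, then filtered; released radioactivity counted by scintillation. IC50 from duplicate means, standardized to a reference-compound control.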

For experiment [2], the system named is MT4. Briefly: Inhibition of cytopathic effect of HIV-1 strain RF in MT-4 cell culture. In kind it is functional, cell-based. The note with it: Homo sapiens. In short, it runs like this:
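MT-4 cells at 10^6 cells/mL in RPMI 1640 were infected with HIV-1 RF at moi 2×10^-3 (5×10^4 cells/well). Compound in Me2SO was diluted in 10-fold steps from 100 to 0.01 μg/mL. Cells were kept 7 days at 37 °C, 5% CO2, then given MTT for 60 min. Acidified 2-propanol was added and A540 read. EC50 for 50% inhibition of formazan conversion is the mean of duplicates; toxicity was assayed at the same concentrations.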

The compound `CC1(C)S[C@H](CNC(=O)Cc2ccccc2)N[C@H]1C(=O)NCCNC(=O)[C@@H]1N[C@@H](CNC(=O)Cc2ccccc2)SC1(C)C` showed a half-maximal inhibitory concentration (IC50) in experiment [1] of 7800 nM.
In the case of `CC1(C)S[C@H]([C@H](NC(=O)Cc2ccccn2)C(=O)NCc2ccc(Cl)cc2)N[C@H]1C(=O)NCCNC(=O)[C@@H]1N[C@@H]([C@H](NC(=O)Cc2ccccn2)C(=O)NCc2ccc(Cl)cc2)SC1(C)C`, a half-maximal effect in experiment [2] (EC50) was put at 1900 nM. This compound also returned an IC50 in experiment [1] of 7.5 nM.
As to `CN(Cc1ccccc1)C(=O)[C@@H](NC(=O)Cc1ccccc1)[C@@H]1N[C@@H](C(=O)NCCNC(=O)[C@@H]2N[C@@H]([C@H](NC(=O)Cc3ccccc3)C(=O)N(C)Cc3ccccc3)SC2(C)C)C(C)(C)S1`, the IC50 in experiment [1] amounted to 820 nM.
With `CC1(C)S[C@H]([C@@H](CO)NC(=O)Cc2ccccc2)N[C@H]1C(=O)NCCNC(=O)[C@@H]1N[C@@H]([C@@H](CO)NC(=O)Cc2ccccc2)SC1(C)C`, in experiment [2], the EC50 was > 100000 nM. The compound also displayed an IC50 in experiment [1] of 140 nM.
In the case of `CCNC(=O)[C@@H](NC(=O)Cc1ccc(O)cc1)[C@@H]1N[C@@H](C(=O)NCCNC(=O)[C@@H]2N[C@@H]([C@H](NC(=O)Cc3ccc(O)cc3)C(=O)NCC)SC2(C)C)C(C)(C)S1`, in experiment [1], the IC50 is > 12000 nM.
Regarding `CC(C)(C)OC(=O)CNC(=O)[C@@H](NC(=O)c1ccccc1-c1ccccc1)[C@@H]1N[C@@H](C(=O)NCCNC(=O)[C@@H]2N[C@@H]([C@H](NC(=O)c3ccccc3-c3ccccc3)C(=O)NCC(=O)OC(C)(C)C)SC2(C)C)C(C)(C)S1`, the 50% effective concentration (EC50) in experiment [2] came to 1600 nM. The IC50 in experiment [1] came to 4.1 nM.
For `CCNC(=O)[C@@H](NC(=O)Cc1ccccn1)[C@@H]1N[C@@H](C(=O)NCCNC(=O)[C@@H]2N[C@@H]([C@H](NC(=O)Cc3ccccn3)C(=O)NCC)SC2(C)C)C(C)(C)S1` the same measures were > 100000 nM and 19 nM.
For `CCNC(=O)[C@@H](N)[C@@H]1N[C@@H](C(=O)NCCNC(=O)[C@@H]2N[C@@H]([C@H](N)C(=O)NCC)SC2(C)C)C(C)(C)S1`, in experiment [1], the half-inhibitory concentration (IC50) is 120000 nM.
In the case of `CC1(C)S[C@H]([C@H](NC(=O)Cc2ccccc2)C(=O)NCCO)N[C@H]1C(=O)NCCNC(=O)[C@@H]1N[C@@H]([C@H](NC(=O)Cc2ccccc2)C(=O)NCCO)SC1(C)C`, in experiment [2], the EC50 is > 100000 nM. Further, the IC50 in experiment [1] is 40 nM.
In the case of `CCNC(=O)[C@@H](NC(=O)c1ccccc1Oc1ccccc1)[C@@H]1N[C@@H](C(=O)NCCNC(=O)[C@@H]2N[C@@H]([C@H](NC(=O)c3ccccc3Oc3ccccc3)C(=O)NCC)SC2(C)C)C(C)(C)S1`, in experiment [2], the EC50 was > 100000 nM. The compound also yielded an IC50 in experiment [1] of 160 nM.
As to `CC1(C)S[C@H]([C@H](NC(=O)Cc2ccccc2)C(=O)N(CCO)CCO)N[C@H]1C(=O)NCCNC(=O)[C@@H]1N[C@@H]([C@H](NC(=O)Cc2ccccc2)C(=O)N(CCO)CCO)SC1(C)C`, the IC50 in experiment [1] stood at 840 nM.
For the compound `CC1(C)S[C@H]([C@H](NC(=O)Cc2ccccc2)C(=O)OCc2ccccc2)N[C@H]1C(=O)NCCNC(=O)[C@@H]1N[C@@H]([C@H](NC(=O)Cc2ccccc2)C(=O)OCc2ccccc2)SC1(C)C`, the EC50 in experiment [2] was > 100000 nM. Moreover, the IC50 in experiment [1] turned out to be 75 nM.
For the compound `CC1(C)S[C@H]([C@H](NC(=O)c2ccccc2-c2ccccc2)C(=O)NCC(=O)O)N[C@H]1C(=O)NCCNC(=O)[C@@H]1N[C@@H]([C@H](NC(=O)c2ccccc2-c2ccccc2)C(=O)NCC(=O)O)SC1(C)C`, in experiment [2], the half-maximal effective concentration (EC50) is > 100000 nM. Also, 39 nM corresponded to half-maximal inhibition in experiment [1] (IC50).
The compound `CCNC(=O)[C@@H](NC(=O)c1ccccc1)[C@@H]1N[C@@H](C(=O)NCCNC(=O)[C@@H]2N[C@@H]([C@H](NC(=O)c3ccccc3)C(=O)NCC)SC2(C)C)C(C)(C)S1` registered an IC50 in experiment [1] of 390 nM.
`CCNC(=O)[C@@H](NC(=O)c1c(-c2ccccc2)noc1C)[C@@H]1N[C@@H](C(=O)NCCNC(=O)[C@@H]2N[C@@H]([C@H](NC(=O)c3c(-c4ccccc4)noc3C)C(=O)NCC)SC2(C)C)C(C)(C)S1` displayed an EC50 in experiment [2] of 2500 nM. This compound also had an IC50 in experiment [1] of 5.4 nM.
`CCNC(=O)[C@@H](NC(=O)/C=C\c1ccccc1)[C@@H]1N[C@@H](C(=O)NCCNC(=O)[C@@H]2N[C@@H]([C@H](NC(=O)/C=C\c3ccccc3)C(=O)NCC)SC2(C)C)C(C)(C)S1` gave an EC50 in experiment [2] of 3200 nM. In experiment [1], this compound gave an IC50 of 2.9 nM.
For `CCNC(=O)[C@@H](NC(=O)Cc1ccccc1)[C@@H]1N[C@@H](C(=O)NCCNC(=O)[C@@H]2N[C@@H](CNC(=O)Cc3ccccc3)SC2(C)C)C(C)(C)S1`, the EC50 in experiment [2] is > 100000 nM. In addition, half-maximal inhibition in experiment [1] (IC50) required 35 nM.
Compound `CC(C)(C)OC(=O)CNC(=O)[C@@H](NC(=O)Cc1ccccc1)[C@@H]1N[C@@H](C(=O)NCCNC(=O)[C@@H]2N[C@@H]([C@H](NC(=O)Cc3ccccc3)C(=O)NCC(=O)OC(C)(C)C)SC2(C)C)C(C)(C)S1` registered an EC50 in experiment [2] of 2700 nM. In experiment [1], the IC50 came to 21 nM.
`CC1(C)S[C@H]([C@H](NC(=O)Cc2ccccc2)C(N)=O)N[C@H]1C(=O)NCCNC(=O)[C@@H]1N[C@@H]([C@H](NC(=O)Cc2ccccc2)C(N)=O)SC1(C)C`: the EC50 in experiment [2] was > 100000 nM.
As to `COC(=O)[C@@H](NC(=O)Cc1ccccc1)[C@@H]1N[C@@H](C(=O)NCCNC(=O)[C@@H]2N[C@@H]([C@H](NC(=O)Cc3ccccc3)C(=O)OC)SC2(C)C)C(C)(C)S1`, the EC50 in experiment [2] was > 100000 nM.
In the case of `CCNC(=O)[C@@H](NC(=O)Cc1ccccc1)[C@@H]1N[C@@H](C(=O)NCCNC(=O)[C@@H]2NCSC2(C)C)C(C)(C)S1`, half-maximal inhibition in experiment [1] (IC50) was put at 8800 nM.
In turn, `CCNC(=O)[C@@H](NC(=O)c1ccccc1Nc1ccccc1)[C@@H]1N[C@@H](C(=O)NCCNC(=O)[C@@H]2N[C@@H]([C@H](NC(=O)c3ccccc3Nc3ccccc3)C(=O)NCC)SC2(C)C)C(C)(C)S1` gave an IC50 in experiment [1] of 4800 nM.
Consider `CC1(C)S[C@H]([C@H](NC(=O)Cc2ccccc2)C(=O)NCC(=O)O)N[C@H]1C(=O)NCCNC(=O)[C@@H]1N[C@@H]([C@H](NC(=O)Cc2ccccc2)C(=O)NCC(=O)O)SC1(C)C`, for which the EC50 in experiment [2] is > 100000 nM. The IC50 in experiment [1] amounted to 39 nM.
The like results for `CCNC(=O)[C@@H](NC(=O)CC(C)C)[C@@H]1N[C@@H](C(=O)NCCNC(=O)[C@@H]2N[C@@H]([C@H](NC(=O)CC(C)C)C(=O)NCC)SC2(C)C)C(C)(C)S1` were, in that order, > 100000 nM and 8.7 nM.
The like results for `CCNC(=O)[C@@H](NC(=O)c1ccccc1Cc1ccccc1)[C@@H]1N[C@@H](C(=O)NCCNC(=O)[C@@H]2N[C@@H]([C@H](NC(=O)c3ccccc3Cc3ccccc3)C(=O)NCC)SC2(C)C)C(C)(C)S1` were, in that order, > 100000 nM and 72 nM.
`CCNC(=O)[C@@H](NC(=O)Cc1ccc2ccccc2c1)[C@@H]1N[C@@H](C(=O)NCCNC(=O)[C@@H]2N[C@@H]([C@H](NC(=O)Cc3ccc4ccccc4c3)C(=O)NCC)SC2(C)C)C(C)(C)S1` gave an IC50 in experiment [1] of 820 nM.
For the compound `CCNC(=O)[C@@H](NC(=O)Cc1ccccc1)[C@@H]1N[C@@H](C(=O)NCCNC(=O)[C@@H]2N[C@@H]([C@H](NC(=O)Cc3ccccc3)C(=O)NCC)SC2(C)C)C(C)(C)S1`, the IC50 in experiment [1] was 1300 nM.
As for `CC1(C)S[C@H]([C@@H](COC(=O)c2ccccc2)NC(=O)Cc2ccccc2)N[C@H]1C(=O)NCCNC(=O)[C@@H]1N[C@@H]([C@@H](COC(=O)c2ccccc2)NC(=O)Cc2ccccc2)SC1(C)C`, the IC50 in experiment [1] came to 70 nM.

The record behind these values is ChEMBL document CHEMBL1126854, “A series of penicillin derived C2-symmetric inhibitors of HIV-1 proteinase: synthesis, mode of interaction, and structure-activity relationships” (J Med Chem, 1993).
